Consider one compound from ChEMBL document CHEMBL1671655, “Anidulafungin is fungicidal and exerts a variety of postantifungal effects against Candida albicans, C. glabrata, C. parapsilosis, and C. krusei isolates” (2009).

The test system of assay [1] is Candida parapsilosis. Briefly: Increase in susceptibility to SDS in Candida parapsilosis isolate 1 assessed as cell wall damage at 16 times MIC after 1 hr relative to control. The assay is classed as functional, organism-based. An outline of the steps:
(§1)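 Cells recovered 8 h after a 1-h drug exposure were grown in YPD with 1% glucose to exponential phase and adjusted to OD599 0.1. Undiluted culture and 10-fold serial dilutions were spotted onto YPD plates containing SDS (0.01 to 0.04%), then incubated 72 h at 30°C. Growth compared with unexposed control cells; triplicate.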

The subject of assay [2] is Candida parapsilosis. Briefly: Fungicidal activity against Candida parapsilosis isolate S assessed as log reduction in bacterial count at MIC after 48 hrs by time-kill analysis. The assay is classed as functional. The following applies: Lodderomyces parapsilosis. An outline of the steps:
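Isolates subcultured twice on SDA, then suspended to 0.5 McFarland and diluted into RPMI 1640 (MOPS, pH 7.0) with or without anidulafungin, giving about 1 x 10^5 to 5 x 10^5 CFU/ml. Tubes were shaken at 35°C. Samples were taken at 0, 2, 4, 8, 12, 24 and 48 h, serially diluted 10-fold, plated on SDA, and CFU counted after 48 h at 35°C. Each isolate was run twice; mean values.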

The test system of assay [3] is Nakaseomyces glabratus. Briefly: Increase in susceptibility to calcofluor white in Candida glabrata isolate 3 assessed as cell wall damage at MIC after 1 hr relative to control. It counts as functional, organism-based. An outline of the steps: (§2)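 Cells recovered 8 h after a 1-h drug exposure were grown to exponential phase in YPD with 1% glucose and adjusted to OD599 0.1. Undiluted and 10-fold serially diluted cultures were spotted onto YPD plates containing calcofluor white, then incubated at 30°C for 72 h. Growth compared with no-drug control cells; triplicate.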

The subject of assay [4] is Candida albicans. Briefly: Fungicidal activity against Candida albicans isolate S assessed as log reduction in bacterial count at MIC after drug exposure for 1 hr followed by washout measured after 48 hrs in the absence of drug by PAFE study. The assay is classed as functional. The essentials: (§3)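 Starting inoculum ~1 x 10^5 to 5 x 10^5 CFU/ml in MOPS-buffered RPMI 1640 (pH 7.0) with drug at multiples of the CLSI M27-A3 MIC. After 1 h at 35°C, cells washed and centrifuged three times at 1,400 x g for 10 min, then resuspended in warm drug-free RPMI. Shaken at 35°C and plated on SDA at 0–48 h; CFU counted after 48 h. Run twice per isolate; means.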

Assay [5] deals with Pichia kudriavzevii. Briefly: Fungicidal activity against Candida krusei isolate 1 assessed as log reduction in bacterial count at 4 times MIC after 48 hrs by time-kill analysis. It counts as functional. The following applies: isolate 1, 48 h. An outline of the steps:
(§4)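 Isolates subcultured twice on SDA, suspended to 0.5 McFarland, giving ~1 x 10^5 to 5 x 10^5 CFU/ml in MOPS-buffered RPMI 1640 (pH 7.0) with or without drug at multiples of MIC (MIC by CLSI M27-A3). Tubes shaken at 35°C with continuous drug. Sampled at 0–48 h, diluted 10-fold and plated on SDA; CFU counted after 48 h at 35°C. Run twice per isolate; means.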

Assay [6] has as its system Pichia kudriavzevii. Briefly: Increase in susceptibility to calcofluor white in Candida krusei isolate ATCC 6258 assessed as cell wall damage at 4 times MIC after 1 hr relative to control. It counts as functional, organism-based. The essentials: as §2
Assay [7] relates to Candida albicans. Put plainly: Fungicidal activity against Candida albicans isolate 1 assessed as log reduction in bacterial count at MIC after 48 hrs by time-kill analysis. It counts as functional. As to conditions: isolate 1, 48 h. The essentials:
as §4

The subject of assay [8] is Candida parapsilosis. Put plainly: Increase in susceptibility to SDS in Candida parapsilosis isolate 1 assessed as cell wall damage at MIC after 1 hr relative to control. The assay is classed as functional, organism-based. The essentials: as §1
In assay [9] the test system is Nakaseomyces glabratus. Briefly: Increase in susceptibility to SDS in Candida glabrata isolate 1 assessed as cell wall damage at 16 times MIC after 1 hr relative to control. The assay is classed as functional, organism-based. The essentials: as §1
Assay [10] has as its system Candida parapsilosis. Put plainly: Increase in susceptibility to SDS in Candida parapsilosis isolate 1 assessed as cell wall damage at 4 times MIC after 1 hr relative to control. It counts as functional, organism-based. The essentials: as §1
Assay [11] relates to Candida parapsilosis. Briefly: Increase in susceptibility to calcofluor white in Candida parapsilosis isolate A assessed as cell wall damage at MIC after 1 hr relative to control. The assay is classed as functional, organism-based. An outline of the steps:
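Candida given a 1-h anidulafungin pulse in MOPS-buffered RPMI 1640 (pH 7.0) at 35°C, washed three times by centrifugation, and regrown drug-free. Cells collected 8 h later, grown in YPD with 1% glucose to exponential phase, and set to OD599 0.1. Undiluted culture and 10-fold dilutions (4 µl) spotted on YPD plates with calcofluor white, then 30°C for 72 h. Triplicate; compared with no-drug cells.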

Assay [12] concerns Pichia kudriavzevii. Briefly: Fungicidal activity against Candida krusei isolate ATCC 6258 assessed as log reduction in bacterial count at MIC after 48 hrs by time-kill analysis. As to conditions: isolate ATCC 6258, 48 h. It counts as functional. The essentials:
as §4

Assay [13] concerns Candida albicans. Put plainly: Fungicidal activity against Candida albicans ATCC 90028 assessed as log reduction in bacterial count at 16 times MIC after drug exposure for 1 hr followed by washout measured after 48 hrs in the absence of drug by PAFE study. The assay is classed as functional. The essentials: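 Inoculum of about 1 x 10^5 to 5 x 10^5 CFU/ml in MOPS-buffered RPMI (pH 7.0), shaken at 35°C and exposed to drug for 1 h. Cells then washed and centrifuged three times and resuspended in drug-free warm RPMI. Samples plated on SDA at 0, 2, 4, 8, 12, 24 and 48 h, with CFU counted after 48 h at 35°C. Run twice per isolate; values are means.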

The subject of assay [14] is Candida parapsilosis. Put plainly: Fungicidal activity against Candida parapsilosis isolate 1 assessed as log reduction in bacterial count at 4 times MIC after 48 hrs by time-kill analysis. The assay is classed as functional. As to conditions: Lodderomyces parapsilosis, isolate 1, 48 h. An outline of the steps: as §4
In assay [15] the test system is Candida albicans. Briefly: Antifungal activity against Candida albicans ATCC 90028 by CLSI M27-A3 broth microdilution method. It counts as functional. An outline of the steps: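 CLSI M27-A3 broth microdilution in RPMI 1640 buffered to pH 7.0 with MOPS. Starting inoculum 0.5 x 10^3 to 2.5 x 10^3 cells/ml, incubated at 35°C. MIC read as the lowest concentration giving >50% growth reduction versus control. Each isolate tested on at least three occasions.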
(In general: In broth dilution the organism is exposed to a series of concentrations in liquid medium.)

In assay [16] the test system is Nakaseomyces glabratus. Put plainly: Fungicidal activity against Candida glabrata isolate 1 assessed as log reduction in bacterial count at MIC after drug exposure for 1 hr followed by washout measured after 48 hrs in the absence of drug by PAFE study. The assay is classed as functional. The essentials:
as §3

Assay [17] relates to Nakaseomyces glabratus. Put plainly: Fungicidal activity against Candida glabrata isolate 1 assessed as log reduction in bacterial count at 4 times MIC after drug exposure for 1 hr followed by washout measured after 48 hrs in the absence of drug by PAFE study. It counts as functional. The essentials:
as §3

Assay [18] has as its system Candida albicans. Put plainly: Increase in susceptibility to calcofluor white in Candida albicans ATCC 90028 assessed as cell wall damage at 16 times MIC after 1 hr relative to control. It counts as functional, organism-based. The essentials: as §2
Assay [19] deals with Nakaseomyces glabratus. Briefly: Increase in susceptibility to calcofluor white in Candida glabrata isolate 1 assessed as cell wall damage at MIC after 1 hr relative to control. It counts as functional, organism-based. An outline of the steps: as §2
In assay [20] the test system is Pichia kudriavzevii. Put plainly: Fungicidal activity against Candida krusei isolate ATCC 6258 assessed as log reduction in bacterial count at 4 times MIC after 48 hrs by time-kill analysis. It counts as functional. The following applies: isolate ATCC 6258, 48 h. An outline of the steps: as §4
Assay [21] deals with Nakaseomyces glabratus. Briefly: Fungicidal activity against Candida glabrata isolate 3 assessed as log reduction in bacterial count at 16 times MIC after 48 hrs by time-kill analysis. The assay is classed as functional. The following applies: isolate 3, 48 h. An outline of the steps: as §4
The subject of assay [22] is Nakaseomyces glabratus. Briefly: Fungicidal activity against Candida glabrata isolate 3 assessed as log reduction in bacterial count at MIC after 48 hrs by time-kill analysis. The assay is classed as functional. The following applies: isolate 3, 48 h. An outline of the steps: as §4
In assay [23] the test system is Pichia kudriavzevii. Briefly: Increase in susceptibility to calcofluor white in Candida krusei isolate ATCC 6258 assessed as cell wall damage at 16 times MIC after 1 hr relative to control. The assay is classed as functional, organism-based. An outline of the steps:
as §2

SMILES strings stand for the structures. In brackets after ≈: the same amount, converted by molar mass. Activity calls are given as the source filed them. The calls are words filed in the database; no cut-off is given here. Starred links: 1 amine or outer side, 2 acyl side, 3 side chain; linkers in the order of their positions; H or OH if unused. Positions of bridges follow the written chain, without caps; N, C: chain ends. Non-standard residues stand in square brackets, D forms with d. Residues, ends and D or L forms follow the SMILES beside them. *: point of attachment. pTerphenylCO(4''-OnC5H11) = CCCCCOc1ccc(-c2ccc(-c3ccc(C(=O)*)cc3)cc2)cc1; Orn(4R-OH,5R-OH) = O=C([C@H](C[C@@H](O)[C@@H](O)N[*:3])N[*:1])[*:2]; hTyr(3S-OH,4S-OH) = N[C@H](C(=O)O)[C@H](O)[C@@H](O)c1ccc(O)cc1; Pro(3S-OH,4S-Me) = C[C@H]1CN[C@H](C(=O)O)[C@H]1O; Hyp = O=C(O)[C@@H]1C[C@@H](O)CN1

By MIC is commonly meant the lowest concentration found to suppress growth. Read a low MIC as inhibition by little substance. As to `CCCCCOc1ccc(-c2ccc(-c3ccc(C(=O)N[C@H]4C[C@@H](O)[C@@H](O)NC(=O)[C@@H]5[C@@H](O)[C@@H](C)CN5C(=O)[C@H]([C@@H](C)O)NC(=O)[C@H]([C@H](O)[C@@H](O)c5ccc(O)cc5)NC(=O)[C@@H]5C[C@@H](O)CN5C(=O)[C@H]([C@@H](C)O)NC4=O)cc3)cc2)cc1` [ANIDULAFUNGIN] ({pTerphenylCO(4''-OnC5H11)}-[Orn(4R-OH,5R-OH)]T[Hyp][hTyr(3S-OH,4S-OH)]T[Pro(3S-OH,4S-Me)]; lactam 1-C), the result in [1], in assay [3], in assay [6], in assay [8], in assay [9] and in [10] was Active. In addition, the outcome in [11], in assay [18], in assay [19] and in [23] was Active. Moreover, the log reduction in [2] was found to be 1.32 log CFU/ml; in [4], 1.59 log CFU/ml; in [5] it was 2.29 log CFU/ml; in assay [7], 1.15 log CFU/ml; in [12], 2.21 log CFU/ml; in [13] it was 2.14. Also, the log reduction in assay [14] was found to be 3.07 log CFU/ml; in assay [16], 0.89; in assay [17], 2.81; in [20], 2.94 log CFU/ml; in assay [21], 3.89 log CFU/ml; in assay [22], 1 log CFU/ml. Besides, the MIC in assay [15] is 0.03 µg/mL (≈ 0.0263 µM).
